Experimental data reported in ChEMBL document CHEMBL2407016 (J Med Chem, 2013).
pIC50, pKd: −log10 of the molar value. Activity calls are given as the source filed them. The calls are words filed in the database; no cut-off is given here.

How the values were obtained:
[1] = molecular target: T1, 1-deoxy-D-xylulose 5-phosphate reductoisomerase (Mycobacterium tuberculosis, UniProt P9WNS1); assay: Inhibition of Mycobacterium tuberculosis DXR using DXP as substrate measured every 5 secs for 250 secs in presence of NADPH
T1 sequence (P9WNS1 whole entry): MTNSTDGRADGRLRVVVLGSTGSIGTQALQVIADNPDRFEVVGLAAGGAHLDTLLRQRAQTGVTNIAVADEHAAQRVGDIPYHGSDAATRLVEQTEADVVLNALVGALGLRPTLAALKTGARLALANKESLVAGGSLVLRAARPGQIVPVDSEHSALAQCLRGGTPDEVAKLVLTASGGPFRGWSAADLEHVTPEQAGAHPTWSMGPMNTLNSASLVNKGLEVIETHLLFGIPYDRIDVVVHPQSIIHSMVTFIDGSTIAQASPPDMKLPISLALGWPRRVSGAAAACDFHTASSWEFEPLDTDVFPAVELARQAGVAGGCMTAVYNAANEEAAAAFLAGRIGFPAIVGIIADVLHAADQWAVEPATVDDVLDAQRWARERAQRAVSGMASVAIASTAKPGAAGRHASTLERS
Outline: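 MtDXR activity assay run with NADPH cofactor at 200 μM; IC50 taken from inhibition of enzyme activity.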

[2] = Inhibition of Plasmodium falciparum DXR using DXP as substrate measured every 5 secs for 250 secs in presence of NADPH
[3] = Inhibition of Escherichia coli DXR using DXP as substrate measured every 5 secs for 250 secs in presence of NADPH
[4] = test system: Mycobacterium tuberculosis; assay: Antibacterial activity against Mycobacterium tuberculosis H37Rv assessed as growth inhibition by Alamar blue assay; type: functional, organism-based
[5] = test system: Plasmodium falciparum; assay: Antimalarial activity against Plasmodium falciparum 3D7 assessed as parasite growth inhibition after 18 hrs by SYBR Green-1 staining-based fluorescence assay; type: functional, organism-based; conditions: 3D7, 18 h
[6] = molecular target: T2, 1-deoxy-D-xylulose 5-phosphate reductoisomerase (Mycobacterium tuberculosis) (UniProt P9WNS1); assay: Inhibition of Mycobacterium tuberculosis DXR using DXP as substrate at 100 uM measured every 5 secs for 250 secs in presence of NADPH relative to control
T2 sequence (whole entry): T1 sequence (P9WNS1 whole entry)

[7] = molecular target: T1, 1-deoxy-D-xylulose 5-phosphate reductoisomerase; assay: Binding affinity to Mycobacterium tuberculosis DXR assessed as dissociation constant by spectrofluorimetric analysis in presence of NADPH and MnCl2
Outline: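 Purified MtDXR; binding followed by direct fluorescence from changes in the environment of the protein's six tryptophan residues.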

SMILES | pIC50 [1] | pIC50 [2] | pIC50 [3] | growth inhibition (GI) [4] | pIC50 [5] | inhibition [6] [%] | pKd [7]
O=C(c1ccc2ccccc2c1)N(O)CCCP(=O)(O)O | 5.70 |  |  |  |  |  | 
O=C(CCCOc1ccccc1)NCC(=O)N(O)CCCP(=O)(O)O | < 3.70 | 6.40 | 6.00 |  |  |  | 
Cc1ccccc1C(=O)N(O)CCC(c1ccc(Cl)c(Cl)c1)P(=O)(O)O (stereo not given) | 6.08 |  |  | inactive | < 5.00 | 95 | 
O=C(C1CC1)N(O)CCCP(=O)(O)O | 3.81 |  | 5.35 |  |  |  | 
O=C(c1cccnc1)N(O)CCCP(=O)(O)O | 5.80 |  |  |  |  |  | 
O=CN(O)CCCP(=O)(O)O [FOSMIDOMYCIN] |  | 7.49 | 7.30 |  |  |  | 
O=C(c1ccccc1)N(O)CCCP(=O)(O)O | 5.70 | 7.21 | 6.89 |  |  |  | 
O=C(c1ccccc1OC(F)(F)F)N(O)CCC(c1ccc(Cl)c(Cl)c1)P(=O)(O)O (stereo not given) | 5.10 |  |  | inactive | < 5.00 | 90 | 7.05
C[C@@H]1CC[C@H]2[C@@H](C)C(=O)O[C@@H]3O[C@@]4(C)CC[C@@H]1[C@]32OO4 [ARTEMISININ] |  |  |  |  | 8.30 |  | 
NC(=O)c1cncc(C(=O)N(O)CCCP(=O)(O)O)c1 | 5.44 |  |  |  |  |  | 
CC(=O)Oc1cccc(C(=O)N(O)CCC(c2ccc(Cl)c(Cl)c2)P(=O)(O)O)c1 (stereo not given) | < 4.00 |  |  | inactive | 5.41 | 30 | 
CC(=O)N(O)CCCP(=O)(O)O [FR-900098] |  | 7.74 | 7.29 |  |  |  | 
O=C(Cc1ccccc1)N(O)CCCP(=O)(O)O | 4.17 |  | 4.89 |  |  |  | 6.49
O=CN(O)CCC(c1ccc(Cl)c(Cl)c1)P(=O)(O)O (stereo not given) |  |  |  |  |  |  | 6.92
O=C(c1ccco1)N(O)CCCP(=O)(O)O | 4.31 |  |  |  |  |  | 
O=C(c1ccccc1Cn1cncn1)N(O)CCC(c1ccc(Cl)c(Cl)c1)P(=O)(O)O (stereo not given) | 4.89 |  |  | inactive | < 5.00 | 70 | 7.40
CC(=O)N(O)CCC(c1ccc(Cl)c(Cl)c1)P(=O)(O)O (stereo not given) |  |  |  |  |  |  | 6.44
O=C(c1ccccc1Cc1cccs1)N(O)CCC(c1ccc(Cl)c(Cl)c1)P(=O)(O)O (stereo not given) | 5.15 |  |  | inactive | < 5.00 | 90 | 
O=C(c1ccccc1C(F)(F)F)N(O)CCC(c1ccc(Cl)c(Cl)c1)P(=O)(O)O (stereo not given) | 5.05 |  |  | inactive |  | 70 | 
O=C(c1cccc(Cn2cncn2)c1)N(O)CCC(c1ccc(Cl)c(Cl)c1)P(=O)(O)O (stereo not given) | 6.85 |  |  | inactive | 6.41 | 90 | 6.77
O=C(c1ccccc1-c1ccccc1)N(O)CCC(c1ccc(Cl)c(Cl)c1)P(=O)(O)O (stereo not given) | 4.68 |  |  | inactive | < 5.00 | 60 | 
O=C(c1ccccc1)N(O)CCC(c1ccc(Cl)c(Cl)c1)P(=O)(O)O (stereo not given) | 6.49 |  |  | inactive | 7.40 | 100 | 6.68
O=C(c1ccc(Cn2cncn2)cc1)N(O)CCC(c1ccc(Cl)c(Cl)c1)P(=O)(O)O (stereo not given) | 5.92 |  |  | inactive | 6.72 | 80 | 6.70
O=C(NCC(=O)N(O)CCCP(=O)(O)O)C1CC1 | < 3.70 | 5.48 | 5.15 |  |  |  | 
O=C(c1ccccc1Nc1cccc(C(F)(F)F)c1)N(O)CCC(c1ccc(Cl)c(Cl)c1)P(=O)(O)O (stereo not given) | 4.72 |  |  | inactive | < 5.00 | 80 | 7.05
CCC(=O)N(O)CCCP(=O)(O)O | 4.57 |  |  |  |  |  | 
